# How the values were obtained:
# Assay type in all cases: functional
# [1] = tested on: Candida albicans; test: Antimicrobial activity against Candida albicans by broth microdilution method
# Method in brief: (§1)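 Clinical isolates from human patients, tested by broth microdilution using the AFST-EUCAST reference procedure for fermentative yeasts. The MIC was read per that reference method.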
# [2] = tested on: Candida parapsilosis; test: Antimicrobial activity against Candida parapsilosis by broth microdilution method; conditions: Lodderomyces parapsilosis; method in brief: as §1
# [3] = tested on: Meyerozyma guilliermondii; test: Antimicrobial activity against Candida guilliermondii by broth microdilution method; method in brief: as §1
# [4] = tested on: Kluyveromyces marxianus; test: Antimicrobial activity against Candida kefyr by broth microdilution method; method in brief: as §1
# [5] = tested on: Wickerhamomyces anomalus; test: Antimicrobial activity against Candida pelliculosa by broth microdilution method; conditions: Hansenula anomala; method in brief: as §1
# [6] = tested on: Torulaspora delbrueckii; test: Antimicrobial activity against Candida coliculosa by broth microdilution method; method in brief: as §1
# [7] = tested on: Pichia norvegensis; test: Antimicrobial activity against Candida norvegensis by broth microdilution method; method in brief: as §1
# [8] = tested on: [Candida] intermedia; test: Antimicrobial activity against Candida intermedia by broth microdilution method; conditions: Sungouiella intermedia; method in brief: as §1
# [9] = tested on: Candida metapsilosis; test: Antimicrobial activity against Candida metapsilosis by broth microdilution method; conditions: Lodderomyces metapsilosis; method in brief: as §1
# [10] = tested on: Candida orthopsilosis; test: Antimicrobial activity against Candida orthopsilosis by broth microdilution method; conditions: Lodderomyces orthopsilosis; method in brief: as §1
# [11] = tested on: Kazachstania pintolopesii; test: Antimicrobial activity against Candida pintolopesii by broth microdilution method; conditions: Arxiozyma pintolopesii; method in brief: as §1
# [12] = tested on: Saccharomyces cerevisiae; test: Antimicrobial activity against Saccharomyces cerevisiae by broth microdilution method
# [13] = tested on: Trichosporon asahii; test: Antimicrobial activity against Trichosporon asahii by broth microdilution method
# Method in brief: (§2)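 Nonfermentative yeast clinical isolates (Rhodotorula, Trichosporon) tested by broth microdilution. The EUCAST yeast recommendations were followed strictly, with one minor modification to improve growth. MIC was read as the endpoint.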
# [14] = tested on: Rhodotorula mucilaginosa; test: Antimicrobial activity against Rhodotorula mucilaginosa by broth microdilution method; method in brief: as §2
# [15] = tested on: Trichosporon dermatis; test: Antimicrobial activity against Trichosporon dermatis by broth microdilution method; conditions: Cutaneotrichosporon dermatis; method in brief: as §2
# [16] = tested on: Trichosporon jirovecii; test: Antimicrobial activity against Trichosporon jirovecii by broth microdilution method; conditions: Cutaneotrichosporon jirovecii; method in brief: as §2
# [17] = tested on: Rhodotorula glutinis; test: Antimicrobial activity against Rhodotorula glutinis by broth microdilution method; method in brief: as §2
# [18] = tested on: Trichosporon domesticum; test: Antimicrobial activity against Trichosporon mycotoxinivorans by broth microdilution method; conditions: Apiotrichum domesticum
# Method in brief: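 Spanish human clinical isolates were tested as nonfermentative yeasts by broth microdilution. The method strictly followed the EUCAST recommendations, with a minor modification to improve growth, and the read-out was the MIC.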
# [19] = tested on: Aspergillus fumigatus; test: Antimicrobial activity against Aspergillus fumigatus by broth microdilution method
# Method in brief: (§3)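 Clinical mould isolates, tested by broth microdilution using the AFST-EUCAST reference method for filamentous fungi. For echinocandins, the endpoint was the minimum effective concentration: the lowest drug concentration giving aberrant hyphal growth, read with an inverted microscope.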
# [20] = tested on: Aspergillus terreus; test: Antimicrobial activity against Aspergillus terreus by broth microdilution method; method in brief: as §3
# [21] = tested on: Aspergillus ustus; test: Antimicrobial activity against Aspergillus ustus by broth microdilution method; method in brief: as §3
# [22] = tested on: Fennellia nivea; test: Antimicrobial activity against Aspergillus niveus by broth microdilution method; method in brief: as §3
# [23] = tested on: Aspergillus sclerotiorum; test: Antimicrobial activity against Aspergillus sclerotiorum by broth microdilution method; method in brief: as §3
# [24] = tested on: Fusarium proliferatum; test: Antimicrobial activity against Fusarium proliferatum by broth microdilution method; method in brief: as §3
# [25] = tested on: Fusarium oxysporum; test: Antimicrobial activity against Fusarium oxysporum by broth microdilution method; method in brief: as §3
# [26] = tested on: Fusarium verticillioides; test: Antimicrobial activity against Fusarium verticillioides by broth microdilution method
# Method in brief: (§4)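 Filamentous fungus clinical isolates tested by the AFST-EUCAST reference broth microdilution method for moulds. For echinocandins, the endpoint was the minimum effective concentration: the lowest drug concentration giving aberrant hyphal growth, read with an inverted microscope.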
# [27] = tested on: Paecilomyces variotii; test: Antimicrobial activity against Paecilomyces variotii by broth microdilution method; method in brief: as §4
# [28] = tested on: Paecilomyces lilacinus; test: Antimicrobial activity against Paecilomyces lilacinus by broth microdilution method; conditions: Purpureocillium lilacinum; method in brief: as §4
# [29] = tested on: Scopulariopsis brevicaulis; test: Antimicrobial activity against Scopulariopsis brevicaulis by broth microdilution method; method in brief: as §4
# [30] = Antimicrobial activity against Hormographiella aspergillata by broth microdilution method; conditions: Coprinopsis cinerea; method in brief: as §4
# [31] = tested on: Fusarium reticulatum; test: Antimicrobial activity against Fusarium reticulatum by broth microdilution method; method in brief: as §4
# [32] = tested on: Neurospora sitophila; test: Antimicrobial activity against Chrysonilia sitophila by broth microdilution method; method in brief: as §3
# [33] = tested on: Scedosporium apiospermum; test: Antimicrobial activity against Scedosporium apiospermum by broth microdilution method; method in brief: as §4
# [34] = tested on: Lomentospora prolificans; test: Antimicrobial activity against Scedosporium prolificans by broth microdilution method; method in brief: as §4
# [35] = tested on: Alternaria alternata; test: Antimicrobial activity against Alternaria alternata by broth microdilution method; method in brief: as §3
# [36] = tested on: Lewia infectoria; test: Antimicrobial activity against Alternaria infectoria by broth microdilution method; method in brief: as §3
# [37] = tested on: Exophiala dermatitidis; test: Antimicrobial activity against Exophiala dermatitidis by broth microdilution method
# [38] = tested on: Cladosporium; test: Antimicrobial activity against Cladosporium spp. by broth microdilution method; method in brief: as §3
# [39] = tested on: Cladophialophora bantiana; test: Antimicrobial activity against Cladophialophora bantiana by broth microdilution method; method in brief: as §3
# [40] = tested on: Scytalidium hyalinum; test: Antimicrobial activity against Scytalidium hyalinum by broth microdilution method; conditions: Neoscytalidium hyalinum; method in brief: as §4
# [41] = tested on: Lecythophora hoffmannii; test: Antimicrobial activity against Lecythophora hoffmannii by broth microdilution method; conditions: Coniochaeta hoffmannii; method in brief: as §4
# [42] = tested on: Cunninghamella bertholletiae; test: Antimicrobial activity against Cunninghamella bertholletiae by broth microdilution method; method in brief: as §3
# [43] = Antimicrobial activity against Rhizopus microsporus by broth microdilution method; method in brief: as §4
# [44] = tested on: Rhizomucor; test: Antimicrobial activity against Rhizomucor spp.by broth microdilution method; method in brief: as §4
# [45] = tested on: Beauveria bassiana; test: Antimicrobial activity against Beauveria bassiana by broth microdilution method; method in brief: as §3
compound,measurement,setting,value
CC[C@H](C)C[C@H](C)CCCCCCCCC(=O)N[C@H]1C[C@@H](O)[C@@H](NCCN)NC(=O)[C@@H]2[C@@H](O)CCN2C(=O)[C@H]([C@H](O)CCN)NC(=O)[C@H]([C@H](O)[C@@H](O)c2ccc(O)cc2)NC(=O)[C@@H]2C[C@@H](O)CN2C(=O)[C@H]([C@@H](C)O)NC1=O [CASPOFUNGIN],MIC50,[1],0.06 µg/mL
same,MIC90,[1],0.12 µg/mL
same,MIC50,[2],1 µg/mL
same,MIC90,[2],1 µg/mL
same,MIC50,[3],0.5 µg/mL
same,MIC90,[3],1 µg/mL
same,MIC50,[4],0.06 µg/mL
same,MIC90,[4],0.12 µg/mL
same,MIC50,[5],0.06 µg/mL
same,MIC90,[5],0.5 µg/mL
same,MIC50,[6],0.06 µg/mL
same,MIC90,[6],0.5 µg/mL
same,MIC50,[7],0.06 µg/mL
same,MIC90,[7],0.5 µg/mL
same,MIC50,[8],0.06 µg/mL
same,MIC90,[8],0.5 µg/mL
same,MIC50,[9],0.06 µg/mL
same,MIC90,[9],0.5 µg/mL
same,MIC50,[10],0.06 µg/mL
same,MIC90,[10],0.5 µg/mL
same,MIC50,[11],0.06 µg/mL
same,MIC90,[11],0.5 µg/mL
same,MIC50,[12],0.5 µg/mL
same,MIC90,[12],1 µg/mL
same,MIC50,[13],> 16 µg/mL
same,MIC90,[13],> 16 µg/mL
same,MIC50,[14],> 16 µg/mL
same,MIC90,[14],> 16 µg/mL
same,MIC50,[15],> 16 µg/mL
same,MIC90,[15],> 16 µg/mL
same,MIC50,[16],> 16 µg/mL
same,MIC90,[16],> 16 µg/mL
same,MIC50,[17],> 16 µg/mL
same,MIC90,[17],> 16 µg/mL
same,MIC50,[18],> 16 µg/mL
same,MIC90,[18],> 16 µg/mL
same,MIC50,[19],0.25 µg/mL
same,MIC90,[19],0.5 µg/mL
same,MIC50,[20],1 µg/mL
same,MIC90,[20],2 µg/mL
same,MIC50,[21],0.12 µg/mL
same,MIC90,[21],0.5 µg/mL
same,MIC50,[22],0.12 µg/mL
same,MIC90,[22],0.5 µg/mL
same,MIC50,[23],0.12 µg/mL
same,MIC90,[23],0.5 µg/mL
same,MIC50,[24],> 16 µg/mL
same,MIC90,[24],> 16 µg/mL
same,MIC50,[25],> 16 µg/mL
same,MIC90,[25],> 16 µg/mL
same,MIC50,[26],> 16 µg/mL
same,MIC90,[26],> 16 µg/mL
same,MIC50,[27],0.5 µg/mL
same,MIC90,[27],4 µg/mL
same,MIC50,[28],> 16 µg/mL
same,MIC90,[28],> 16 µg/mL
same,MIC50,[29],> 16 µg/mL
same,MIC90,[29],> 16 µg/mL
same,MIC50,[30],> 16 µg/mL
same,MIC90,[30],> 16 µg/mL
same,MIC50,[31],> 16 µg/mL
same,MIC90,[31],> 16 µg/mL
same,MIC50,[32],> 16 µg/mL
same,MIC90,[32],> 16 µg/mL
same,MIC50,[33],2 µg/mL
same,MIC90,[33],> 16 µg/mL
same,MIC50,[34],8 µg/mL
same,MIC90,[34],> 16 µg/mL
same,MIC50,[35],4 µg/mL
same,MIC90,[35],> 16 µg/mL
same,MIC50,[36],> 16 µg/mL
same,MIC90,[36],> 16 µg/mL
same,MIC50,[37],0.25 µg/mL
same,MIC90,[37],1 µg/mL
same,MIC50,[38],0.25 µg/mL
same,MIC90,[38],1 µg/mL
same,MIC50,[39],0.25 µg/mL
same,MIC90,[39],1 µg/mL
same,MIC50,[40],0.25 µg/mL
same,MIC90,[40],1 µg/mL
same,MIC50,[41],0.25 µg/mL
same,MIC90,[41],1 µg/mL
same,MIC50,[42],> 16 µg/mL
same,MIC90,[42],> 16 µg/mL
same,MIC50,[43],> 16 µg/mL
same,MIC90,[43],> 16 µg/mL
same,MIC50,[44],> 16 µg/mL
same,MIC90,[44],> 16 µg/mL
same,MIC50,[45],> 16 µg/mL
same,MIC90,[45],> 16 µg/mL
